Source: paper PMC6177519 (Clinical and Experimental Gastroenterology, 2018)
Where “and” joins values, the source holds several entries; their conditions need not be identical. Identical values can stand only once. Like-named read-outs stand apart in the source and are kept apart here.

Legend:
Safety evaluation = assay type: in vivo, healthy adults; conditions: for Participants with any TEAEs: 60 mg
Outline: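 3-period crossover; single 60 mg test compound, fasted ≥10 h pre and 4 h post, as granules in 20 mL water via 16 French NG tube or oral syringe, or intact capsule with 240 mL water; ≥5-day washout. TEAE: onset/worsening from first dose to 30 days after last; MedDRA 15.0; phone follow-up 5–10 days post final dose; all dosed subjects.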

[1] = dual delayed-release formulation; cited from earlier work
[2] = human, plasma, 60 mg

SMILES: Cc1c(OCC(F)(F)F)ccnc1C[S@@+]([O-])c1nc2ccccc2[nH]1 [Dexlansoprazole, dexlansoprazole]
- Tolerability (Safety evaluation; 60 mg capsule, single doses, all administration routes): well tolerated
- Participants with any TEAEs (Safety evaluation; oral intact capsule, N=52): 12 (23.1%) n (%) and 12 (23.1) n (%)
- Participants with any TEAEs (Safety evaluation; oral syringe administration, N=60): 10 (16.7%) n (%) and 10 (16.7) n (%)
- Time of first release of dexlansoprazole after dosing [1]: 1 to 2 h
- Time of second release of dexlansoprazole after dosing [1]: 4 to 5 h
- Tmax ([2]; oral): ~5 h
- Tmax ([2]; po): ~5.5 h
